The record followed here is paper PMC2662489 (Biochemical Journal, 2009).

The target of assay [1] is T1, MsbA-MIANS (Escherichia coli, UniProt P60752). The assay is described as follows: MIANS fluorescence quenching titration of MsbA-MIANS. It counts as binding. To be noted: for Concentration-dependent quenching of MIANS fluorescence: titration of MsbA-MIANS with negatively charged drugs.
Assay [2] deals with T1, MsbA-MIANS. The assay is described as follows: Dual sequential titration of MsbA-MIANS fluorescence quenching. In kind it is binding. To be noted: for Effect of lipid A pre-binding on ligand binding affinity (in words): ATP at 10 °C, daunorubicin and p[NH]ppA at 23 °C; for Binding affinity of drug after prior binding of nucleotide (in words): ATP bound first, results not shown. A digest of the protocol: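 MIANS-labelled MsbA (100 μg/ml) was prepared by labelling with 10 μM MIANS, quenching with DTE and dialysing. It was held in 100 mM Hepes, 50 mM NaCl, 5 mM MgCl2, 0.05% DM, pH 7.5, at 23 °C, or 10 °C for ATP to prevent hydrolysis. […] Data were fitted to a single-site model for Kd and ΔFmax.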

Assay [3] deals with T2, MsbA (Escherichia coli, UniProt P60752). The assay is described as follows: ATPase activity assay. In kind it is biochemical. To be noted: ATP 0.05-10 mM, 0.05% DM. The gist of the method:
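Purified His-tagged MsbA (~100 μg/ml in 0.05% (w/v) DM) assayed colorimetrically for free Pi liberated from ATP across varied ATP levels. Labelled enzyme was first reacted with 10 μM MIANS for 2 h at 23 °C in the dark. Unreacted MIANS was quenched with 1 mM DTE before the ATPase measurement.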

In assay [4] the target is T2, MsbA. The assay is described as follows: Modulation of the rate of MsbA labelling by MIANS. In kind it is biochemical.
Where [5] appears, read: 23 °C, MsbA 100 μg/ml in 0.05% DM, single-site fit.
Where [6] appears, read: Kd, 23 °C, MsbA 100 μg/ml in 0.05% DM, single-site fit.
Setting [7] is: 10 °C, MsbA 100 μg/ml in 0.05% DM, ligand alone.
Setting [8] is: 10 °C, titrated after daunorubicin.

Read-outs that look alike come from different tables or passages of the source.

T2 sequence (P60752 whole entry): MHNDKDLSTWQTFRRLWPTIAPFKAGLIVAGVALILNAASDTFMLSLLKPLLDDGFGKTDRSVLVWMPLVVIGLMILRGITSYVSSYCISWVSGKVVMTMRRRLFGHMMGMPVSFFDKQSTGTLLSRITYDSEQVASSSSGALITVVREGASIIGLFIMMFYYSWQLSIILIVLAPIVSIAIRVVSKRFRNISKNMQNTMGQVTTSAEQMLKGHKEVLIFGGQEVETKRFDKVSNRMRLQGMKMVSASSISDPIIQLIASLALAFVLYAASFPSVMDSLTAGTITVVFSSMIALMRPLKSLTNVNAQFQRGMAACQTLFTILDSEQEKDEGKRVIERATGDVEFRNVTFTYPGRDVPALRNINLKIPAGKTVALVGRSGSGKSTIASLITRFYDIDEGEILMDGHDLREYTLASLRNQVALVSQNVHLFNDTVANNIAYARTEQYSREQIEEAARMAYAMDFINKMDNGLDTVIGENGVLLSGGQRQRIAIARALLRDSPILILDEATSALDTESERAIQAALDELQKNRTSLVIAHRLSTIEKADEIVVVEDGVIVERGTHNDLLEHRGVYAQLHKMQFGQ
T1 sequence (P60752 whole entry): as above

As to `Nc1ncnc2c1ncn2[C@@H]1O[C@H](COP(=O)(O)OP(=O)(O)O)[C@@H](O)[C@H]1O` [ADP], at MsbA-MIANS [1] (setting [5]), the Kd is 130 ± 60 µM and the “Maximal quenching (ΔFmax/F0×100)” value amounted to 8.48±0.4%.
The corresponding values for `Nc1ncnc2c1ncn2[C@@H]1O[C@H](COP(=O)(O)O)[C@@H](O)[C@H]1O` [AMP] are 800 ± 200 µM and 7.84±0.80%.
On MsbA-MIANS [1] (setting [6]), `Nc1ncnc2c1ncn2[C@@H]1O[C@H](CO[P@](=O)(O)O[P@](=O)(O)O[P@@](=O)(O)S)[C@@H](O)[C@H]1O` [ATP[S], adenosine 5´-[γ-thio]triphosphate] registered a Kd of 1.82 ± 0.29 µM.
As to `Nc1ncnc2c1ncn2[C@@H]1O[C@H](COP(=O)(O)OP(=O)(O)OP(=O)(O)O)[C@@H](O)[C@H]1O` [ATP], the Kd stood at 3050 ± 430 µM on MsbA-MIANS [1] (setting [7]); 950 ± 230 µM at MsbA-MIANS [2] (setting [8]); 2030 ± 300 µM at MsbA-MIANS [2] (10 °C, titrated after lipid A). The “Kd for ATP binding relative to that of p[NH]ppA” value on MsbA-MIANS [1] (ATP at 10 °C versus p[NH]ppA at 23 °C) is listed as greater than 7 fold. Also, the “Maximal quenching (ΔFmax/F0×100)” value on MsbA-MIANS [2] (setting [8]) is on record as 5.45±0.41%; on MsbA-MIANS [2] (10 °C, titrated after lipid A) it was 12.0±0.78%. Further, the “Effect of lipid A pre-binding on ligand binding affinity (in words)” value (“Effect of lipid A pre-binding” below) on MsbA-MIANS [2] was “relatively unaffected”. Also, the Km is 410 ± 40 µM on MsbA [3] (MIANS-labelled MsbA) and 520 ± 40 µM at MsbA [3] (unlabelled MsbA).
Regarding `COc1cccc2c1C(=O)c1c(O)c3c(c(O)c1C2=O)C[C@@](O)(C(C)=O)C[C@@H]3O[C@H]1C[C@H](N)[C@H](O)[C@H](C)O1` [Daunorubicin], the “Initial rate of labelling” value is reported as 27.4±2.3 ms^−1 on MsbA [4] and “the most” at MsbA [4] (listed as daunorubicin). Further, the Labelling efficiency at MsbA [4] amounted to 87.2±1.3%. On MsbA-MIANS [1] (setting [5]), the “Maximal quenching (ΔFmax/F0×100)” value is recorded as “highest quenching”. In addition, the Kd result was “essentially the same” on MsbA-MIANS [1] (23 °C, MsbA reconstituted into egg PC proteoliposomes); 2.97 ± 0.23 µM on MsbA-MIANS [1] (Kd, 10 °C, MsbA 100 μg/ml in 0.05% DM, ligand alone); 4.6 ± 0.2 µM at MsbA-MIANS [1] (setting [6]); 4.3 ± 0.79 µM on MsbA-MIANS [1] (Kd, 23 °C, MsbA reconstituted into egg PC proteoliposomes); 9.59 ± 0.39 µM at MsbA-MIANS [2] (Kd, 10 °C, titrated after ATP); 5.03 ± 0.11 µM on MsbA-MIANS [2] (Kd, 10 °C, titrated after lipid A). Binding on MsbA-MIANS [2] (Kd, 23 °C, titrated after lipid A) was put at a Kd of 4.42 ± 0.33 µM. The “Reduction in binding affinity after pre-binding of lipid A” value at MsbA-MIANS [2] (10 °C) was roughly 2 fold. In addition, at MsbA-MIANS [2], the “Effect of lipid A pre-binding” value is listed as “did not affect”. Besides, the “Binding affinity of drug after prior binding of nucleotide (in words)” value at MsbA-MIANS [2] was “reduced”.
For the compound `O=c1c(O)c(-c2ccc(O)c(O)c2)oc2cc(O)cc(O)c12` [Quercetin], on MsbA [4], the “Initial rate of labelling” value is 85.0±3.1 ms^−1 and the Labelling efficiency was determined as 78.8±1.0%. This compound had a Kd on MsbA-MIANS [1] (setting [6]) of 8.56 ± 0.79 µM.
Turning to `CC(C)[C@@H]1NC(=O)[C@H](C)OC(=O)[C@@H](C(C)C)NC(=O)[C@@H](C(C)C)OC(=O)[C@H](C(C)C)NC(=O)[C@H](C)OC(=O)[C@@H](C(C)C)NC(=O)[C@@H](C(C)C)OC(=O)[C@H](C(C)C)NC(=O)[C@H](C)OC(=O)[C@@H](C(C)C)NC(=O)[C@@H](C(C)C)OC1=O` [Valinomycin], at MsbA [4], the “Initial rate of labelling” value was found to be 66.8±3.4 ms^−1 and the Labelling efficiency was determined as 101±3.2%. Moreover, the Kd at MsbA-MIANS [1] was 0.35 ± 0.04 µM.
`COc1ccc(CCN(C)CCCC(C#N)(c2ccc(OC)c(OC)c2)C(C)C)cc1OC` (centres unmarked) [Verapamil]: on MsbA [4], the “Initial rate of labelling” value came out at 71.0±2.6 ms^−1 and the Labelling efficiency is 82.2±3.6%. The dissociation constant (Kd) on MsbA-MIANS [1] (setting [6]) was found to be 1.26 ± 0.09 µM.
For `CC[C@]1(O)C[C@@H]2CN(CCc3c([nH]c4ccccc34)[C@@](C(=O)OC)(c3cc4c(cc3OC)N(C)[C@H]3[C@@](O)(C(=O)OC)[C@H](OC(C)=O)[C@]5(CC)C=CCN6CC[C@]43[C@@H]65)C2)C1` [Vinblastine], the “Initial rate of labelling” value is given as 182±3.4 ms^−1 on MsbA [4] and “affected the least” on MsbA [4] (listed as vinblastine). At MsbA [4], this compound returned a Labelling efficiency of 105±4.5%. The Kd at MsbA-MIANS [1] (setting [6]) is 1.2 ± 0.14 µM. Also, the “Binding affinity of drug after prior binding of nucleotide (in words)” value on MsbA-MIANS [2] is recorded as “reduced”.
On to `CC1(C)S[C@@H]2[C@H](NC(=O)[C@H](N)c3ccccc3)C(=O)N2[C@H]1C(=O)O` [ampicillin], for which, on MsbA-MIANS [1], the “Concentration-dependent quenching of MIANS fluorescence” value is “No concentration-dependent quenching”.
`O=C(O)c1cn(C2CC2)c2cc(N3CCNCC3)c(F)cc2c1=O` [ciprofloxacin]: the “Concentration-dependent quenching of MIANS fluorescence” value at MsbA-MIANS [1] is “No concentration-dependent quenching”.
The same measure, in the same setting: under `CCn1cc(C(=O)O)c(=O)c2cc(F)c(N3CCNCC3)cc21` [norfloxacin] stands “No concentration-dependent quenching”; under `CC1COc2c(N3CCN(C)CC3)c(F)cc3c(=O)c(C(=O)O)cn1c23` (centres unmarked) [ofloxacin], “No concentration-dependent quenching”.
Regarding `Nc1ncnc2c1ncn2[C@@H]1O[C@H](COP(=O)(O)OP(=O)(O)NP(=O)(O)O)[C@@H](O)[C@H]1O` [p[NH]ppA, adenosine 5′-[β,γ-imido]triphosphate], the Kd on MsbA-MIANS [1] (setting [5]) is 470 ± 30 µM; at MsbA-MIANS [2] (23 °C, titrated after lipid A), 650 ± 80 µM. Further, on MsbA-MIANS [2] (23 °C, titrated after lipid A), the “Maximal quenching (ΔFmax/F0×100)” value is 23.2±1.2%. Moreover, on MsbA-MIANS [2], the “Effect of lipid A pre-binding” value is given as “relatively unaffected”.
In turn, Lipid A returned a Labelling efficiency on MsbA [4] (23 °C, MIANS:MsbA stoichiometry after 2000 s, drug at ~5-fold its Kd (2-40 μM)) of 118±9.2%. The “Maximal quenching (ΔFmax/F0×100)” value at MsbA-MIANS [1] (setting [7]) is listed as 6.02±0.11%; on MsbA-MIANS [2] (10 °C, titrated after ATP), 17.7±1.0%; on MsbA-MIANS [2] (setting [8]) it was 7.31±0.50%; on MsbA-MIANS [2] (23 °C, titrated after daunorubicin) it was 15.7±1.4%; on MsbA-MIANS [2] (23 °C, titrated after p[NH]ppA) it was 10.9±1.2%. On MsbA-MIANS [2], the “Increase of ΔFmax for quenching when daunorubicin was bound first” value stood at 2 fold. Besides, the “Reduction of binding affinity when ATP was pre-bound” value at MsbA-MIANS [2] (10 °C) is roughly 8 fold. In addition, the “Reduction of binding affinity when p[NH]ppA was pre-bound” value at MsbA-MIANS [2] (23 °C) is recorded as roughly 3 fold.
